# Source: PubChem
# Only some compounds are listed: those with a hit (about 1.8% of all), similar ones and a draw of the others.
# CHRM5 antagonist: antagonists of human muscarinic M5 receptor (CHRM5). inhibition, % at 3 µM. hit rate 0.59% among 360,000. P08912. CHO-hM5 cells, Fluo-8 calcium fluorescence, ACh EC80;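 active = inhibition above a per-plate cutoff, the mean of that plate's test compounds plus 3 SD, cut at about 27% in these data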;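 also: 0% = acetylcholine EC80 with DMSO and 100% = DMSO without agonist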
# Target sequence (P08912 whole entry, looked up): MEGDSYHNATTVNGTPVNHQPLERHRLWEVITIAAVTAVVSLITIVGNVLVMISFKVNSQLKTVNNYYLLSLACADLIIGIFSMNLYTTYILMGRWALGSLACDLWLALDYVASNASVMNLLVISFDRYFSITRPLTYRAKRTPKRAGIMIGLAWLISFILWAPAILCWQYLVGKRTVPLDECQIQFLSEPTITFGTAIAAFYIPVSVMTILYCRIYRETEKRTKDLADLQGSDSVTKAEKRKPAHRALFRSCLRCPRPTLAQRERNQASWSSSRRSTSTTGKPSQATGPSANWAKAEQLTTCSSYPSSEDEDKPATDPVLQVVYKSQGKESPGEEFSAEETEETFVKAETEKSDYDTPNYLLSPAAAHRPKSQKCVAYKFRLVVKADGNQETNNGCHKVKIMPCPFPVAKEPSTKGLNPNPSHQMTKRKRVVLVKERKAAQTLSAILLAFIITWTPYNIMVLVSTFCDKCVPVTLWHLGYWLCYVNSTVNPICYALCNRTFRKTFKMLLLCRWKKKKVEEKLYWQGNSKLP
# CHRM4 antagonist: antagonists of human muscarinic M4 receptor (CHRM4); hit rate 0.73% among 360,000; P08173; CHO-hM4 cells, ACh EC80, Fluo-8 calcium fluorescence; inhibition, % at 3 µM; AID 624125;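 active = inhibition above its plate's cutoff, the mean inhibition of sample wells plus 3 SD, cut at about 27% in these data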;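 also: 0% = acetylcholine EC80 with DMSO and 100% = DMSO without agonist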
# CHRM4 PAM: potentiates acetylcholine response at human M4 receptor; activation, % at 3 µM; CHO-K1 hM4/Gqi5, Fluo-8 calcium fluorescence, ACh EC20; 0% = ACh EC20, 100% = maximal ACh; P08173; hit rate 0.4% among 360,000; AID 624126;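 active = activation above its plate's cutoff, the mean activation of sample wells plus 3 SD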
# M5 ag: CHRM5 agonism in calcium assay. P08912. CHO-K1 hM5 cells, Fluo-8 calcium fluorescence; 0% DMSO wells, 100% maximal acetylcholine response. activation, % at 3 µM. hit rate 0.19% among 360,000;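 active = activation above the run's mean over test compounds plus 3 SD, cut at about 23% in these data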;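 also: signal is peak over basal fluorescence ratio across the kinetic read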
# CHRM5 PAM: CHRM5 positive allosteric modulation; activation, % at 3 µM; CHO-K1 hM5, Fluo-8 calcium, ACh EC20 PAM; 0% = ACh EC20, 100% = ACh EC100; P08912; hit rate 0.3% among 360,000;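 active = activation above the run cutoff, the mean activation of all test compounds plus 3 SD, cut at about 18% in these data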
#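 System – CHO-K1 hM5 cells · Compound – 3 µM, single dose · Incubation – compound preincubation 140 s before EC20 acetylcholine addition · Technique – Fluo-8 calcium fluorescence · Measure – Max/basal fluorescence ratio as % of EC20–EC100 ACh window · Benchmarks – low control EC20 acetylcholine (0%), high control EC100 acetylcholine (100%) · Replication – singlicate, one well per test compound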
# M4 ag: CHRM4 agonism in calcium assay; P08173; CHO-K1 hM4/Gqi5, Fluo-8 calcium fluorescence; vehicle 0%, full acetylcholine response 100%; activation, % at 3 µM; hit rate 0.14% among 360,000; AID 624127;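 active = activation above the run mean over all test wells plus 3 SD, cut at about 32% in these data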;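 also: peak over basal fluorescence ratio per well then scaled between controls; 0% = DMSO wells and 100% = acetylcholine at EC100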
# An asterisk follows results filed as active; ! = not active in a repeat.
SMILES,CHRM5 antagonist,CHRM4 antagonist,CHRM4 PAM,M5 ag,CHRM5 PAM,M4 ag
Cc1ccccc1NC(=O)Nc1nc(C(N)Cc2ccccc2)cs1 (stereo unspecified),4,6,-7,11,-4,36*
O=C(O)CNC(=O)c1ccc(NC(=O)/C(=C/c2cccc([N+](=O)[O-])c2)NC(=O)c2ccco2)cc1,11,6,3,-3,3,0
Oc1ccc(Nc2nc(-c3ccccc3)nc3ccccc23)cc1,7,5,-2,-3,-10,7
COc1ccc(-c2cn3cccnc3n2)cc1NC(=O)C1CC1,-3,26*,9,-1,19*,1
O=C(NN=C1CCCC1)c1n[nH]c2c1CCC2,-6,-1,27*,2,7,1
COc1cccc(NC(=O)Cn2c(CCC(=O)O)ccc2-c2cccs2)c1,-12,-3,9,5,19*,1
CCOC(=O)c1c(SCC(=O)Nc2nccs2)nc(C)c(C)c1C,9,3,-9,-1,-4,2
CC(=O)c1ccc(NC(=O)C(C)OC(=O)COc2ccc(C#N)cc2)cc1 (stereo unspecified),7,-12,5,2,-8,8
Cc1cccc(OC(=O)n2c(=S)oc3cc(Cl)ccc32)c1,-4,22,30*,-1,0,4
CC(C)C[C@H]1CNC(=O)C(=O)N1C[C@@H]1CCCN1C[C@H](Cc1ccc(O)cc1)N1C[C@H](Cc2ccccc2)N(CC2CCCCC2)C(=O)C1=O,7,37*,0,-3,-11,-1
COc1cccc(C2SCC(=O)N2c2ccc(C)cc2)c1OC (stereo unspecified),22,65*,-39,-7,-19,-1
CC1CCCCC1NC(=O)c1cc(Cl)nc2ccccc12 (stereo unspecified),0,-11,1,-4,-2,0
Cc1ccc(NS(=O)(=O)c2ccc(C(=O)NCc3ccccn3)cc2)cc1,9,5,-8,22,-6,15
C[N+](C)(C)CCOC(=O)CCC(=O)OCC[N+](C)(C)C,-1,-4,-6,2,-3,1
Cc1c(C(=O)Nc2ccncc2)sc2nc(-c3ccccc3)cn12,5,-6,-6,10,-13,26
CCN(CC)S(=O)(=O)c1ccc(NC(=O)CCNC(=O)c2ccccc2)cc1,15,4,-1,-1,-2,1
CCC1(CC)C(=O)C2=C3C1[C@H](C(=O)OC)C=C(C(=O)OC)C[C@H]3[C@H]1C(=O)N(CC(=O)OC)C(=O)[C@H]1[C@H]2C (stereo partly specified),3,0,5,1,1,1
COc1cccc(C2CC(=O)N3CN(c4ccccc4F)CSC3=C2C#N)c1 (stereo unspecified),3,4,-3,3,-4,0
Cc1cc(N2CCC(C)CC2)nc(-c2ccccc2O)n1,-10,-17,-6,-8,15,-2
O=C1CSC(c2ccccc2F)N1c1ccccc1F (stereo unspecified),5,8,5,-5,-2,0
CCN(CC)CCOC(=O)C1(c2ccc([N+](=O)[O-])cc2)CCCC1,84*,49*,-17,-2,-19,2
C#CCOCCOCCOCCNc1nc(N2CCN(C(=O)C([C@@H](C)O)n3cc([C@@H](N)CCCCN)nn3)CC2)nc(N2CCN(C(=O)[C@H](CC(N)=O)n3cc(C(N)[C@@H](C)CC)nn3)CC2)n1 (stereo partly specified),5,35*,-12,1,-4,-1
CNC[C@H]1Oc2ccc(NC(=O)C3CCCCC3)cc2CC(=O)N([C@H](C)CO)C[C@@H]1C,4,0,14,6,2,1
CCSc1ccc(-c2nn(-c3ccccc3)cc2/C=C(/C#N)C(=O)NC)cc1,-6,8,-4,-1,-3,1
O=C1/C(=C/c2ccc3c(c2)OCO3)SC(=S)N1CCC(=O)N(CCO)c1ccccc1,67*,-7,-1,82*,-14,6
SMILES,CHRM5 antagonist,CHRM4 antagonist,CHRM4 PAM,M5 ag,CHRM5 PAM,M4 ag
COc1ccc(NS(=O)(=O)c2ccc(C(=O)N(C)Cc3cccs3)cc2)cc1,8,-2,1,26*,-17,17
CCOc1ccc(NC(=O)C2CCN(C(=O)C3CC(=O)N(c4ccc(C)cc4)C3)CC2)cc1 (stereo unspecified),-2,-8,19*,-3,2,1
Cc1c(-c2cccc(Cl)c2)nc2ccccc2c1C(=O)OC/C(O)=C(\C#N)c1nc2ccccc2[nH]1,2,-1,5,-3,2,3
O=C(C[C@H]1CC[C@@H]2[C@H](COC[C@H](O)CN2Cc2cccc(F)c2)O1)NCc1cccc(F)c1,-11,1,-1,3,9,2
CC(C(=O)NC1CCCCC1)N(Cc1ccccc1)C(=O)c1snc(C(N)=O)c1N (stereo unspecified),12,-4,-2,3,0,2
CN(C)c1cc[n+](CC(=O)Nc2ccc(Oc3ccccc3)cc2)cc1,11,43*,-22,-12,-14,1
O=[N+]([O-])c1ccc2c(c1)nnn2-c1ccccc1,9,0,-1,-5,0,1
Cc1nc(N)sc1-c1csc(Nc2ccccn2)n1,0,28*,1,0,2,0
COc1ccc(-c2noc(=O)n2Cc2ccccc2Cl)cc1,3,4,-12,-4,-9,16
COc1cc(/C=C2\SC(=S)N(CCC(=O)Nc3ccccc3)C2=O)cc(OC)c1OC,6,-5,-2,2,-4,2
CC(C)(C)S(=O)N1Cc2cc(C(=O)Nc3ccc(-c4ccccc4)cc3)nc(-c3cccc(-c4cc5ccccc5o4)c3)c2[C@@H]1CCO (stereo partly specified),-5,-8,21*,4,12,1
O=C(CSc1cn[nH]n1)Nc1ccccc1C(F)(F)F,11,8,-1,-1,-1,1
O=C1CCC(C(=O)N2CCCO2)CN1Cc1cccc(C(F)(F)F)c1 (stereo unspecified),-30,-10,19*,-2,19*,2
CN(C)CCC=C1c2ccccc2CCc2ccccc21,99*,95*,-17,0,-19,3
CC(=O)Nc1sc2c(c1C(c1ccccc1Cl)N1CCN(CCO)CC1)CCCC2 (stereo unspecified),65*,11,-15,-5,-25,6
CC(=O)Nc1nc(-c2ccc3c(c2)CC(C)N3C(=O)C2CC2)c(C)s1 (stereo unspecified),3,-6,-8,-3,-3,2
CC(C)CNC(=O)c1ccc(C2SCC(=O)N2Cc2ccccc2)cc1 (stereo unspecified),-3,47*,-25,-11,-20,1
COC(=O)c1c(NC(=S)NC(=O)c2ccco2)sc2c1CCCC2,0,-2,33*,1,1,0
CCOc1ccc(C2NCCc3cc(OC)c(OC)cc32)cc1OC (stereo unspecified),-2,-11,14*,-2,8,1
CCCCCOc1ccc(Br)cc1CSC(=N)N,32*,25,-14,4,-17,12
